Source: PMC4203513 (Autophagy, 2014)
Entries after “also recorded” stand apart in the source; their conditions may differ. Read-outs that look alike come from different tables or passages of the source.

Key:
[1] = system: newly diagnosed GB; conditions: radiation and carmustine with or without CQ; cited from earlier work
[2] = system: autophagic vacuoles in peripheral blood mononuclear cells; experiment: PK-PD analysis; assay type: in vivo, human; conditions: at 9 wk
[3] = Population pharmacokinetics of HCQ in whole blood; assay type: in vivo, human
[4] = system: autophagic vacuoles in peripheral blood mononuclear cells; experiment: Electron microscopy scoring of autophagic vacuoles in PBMC; assay type: in vivo, human
How it was run: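 PBMC were fixed in 2% glutaraldehyde and held at 4 °C. Micrographs at 10,000–12,000× covered 20–25 mononuclear cells per sample, from multiple fields. Two blinded scorers counted AV by morphological criteria, excluding mitochondria-like structures, and their counts were averaged. A mixed-effects model used time (baseline, week 3, week 9) and a random subject effect.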

[5] = system: patients with newly diagnosed glioblastoma; assay type: in vivo, human
[6] = system: patients with newly diagnosed glioblastoma; experiment: Phase II adverse events related to study drug; assay type: in vivo, human
[7] = system: newly diagnosed glioblastoma; conditions: phase III trial, RT plus concomitant and adjuvant TMZ; cited from earlier work
[8] = HCQ 800 mg/d with RT + TMZ, during chemoradiation
[9] = phase II, n = 76, HCQ + RT + TMZ

CCN(CC)CCCC(C)Nc1ccnc2cc(Cl)ccc12 (stereo not shown) [CQ, Chloroquine]
median overall survival [1]: trend toward increased median overall survival

CCN(CCO)CCCC(C)Nc1ccnc2cc(Cl)ccc12 (stereo not shown) [HCQ, hydroxychloroquine]
PK-PD correlation in PBMC [2]: not significant
relationship of HCQ exposure / whole blood concentration to dose ([3]; HCQ 200 to 800 mg/d): dose-proportional relationship; also recorded: dose-proportional and sustained exposure
time-dependent trend of HCQ concentrations in whole blood ([3]; groups of patients receiving the same dose): did not show a significant time-dependent trend
mean tlag (individual estimates) ([3]; individual PK parameter estimates derived from the population model, range 0.97 to 1.25): 1.06 h
mean V/F (individual estimates) ([3]; individual PK parameter estimates derived from the population model, range 26 to 5483): 483.96 L
V2/F (individual estimates) ([3]; individual PK parameter estimates derived from the population model, range 558 to 2208): 963 L
increase in mean autophagic vacuole count (mixed-effects model) ([4]; all patients (n = 40), P = 0.041): 0.075 per wk
treatment-associated increase in AV diameter ([4]; one patient, 800 mg HCQ cohort): 2.5 fold
treatment-associated increase in AV perimeter ([4]; one patient, 800 mg HCQ cohort): 10 fold
treatment-associated increase in percent of cytoplasm involved by AV ([4]; one patient, 800 mg HCQ cohort): 9 fold
dose-limiting toxicities (DLTs) ([5]; HCQ 200 mg/d with RT + TMZ): no dose-limiting toxicities
dose-limiting toxicities (DLTs) ([5]; HCQ 400 mg/d with RT + TMZ): no dose-limiting toxicities; also recorded: no further DLTs were observed
dose-limiting toxicities (DLTs) ([5]; HCQ 600 mg/d with RT + TMZ, 3 patients): no DLTs
dose-limiting toxicity ([5]; HCQ 800 mg/d with RT + TMZ): early and severe myelosuppression; also recorded: dose-limiting myelosuppression
subjects with Grade 3 and 4 neutropenia and thrombocytopenia ([5]; HCQ 800 mg/d with RT + TMZ): 3/3
patients with grade 4 neutropenia [5, 8]: 2/3
patients with grade 4 thrombocytopenia [5, 8]: 3/3
other grade 2 toxicities common to all dose levels ([5]; HCQ 200 to 800 mg/d with RT + TMZ): nausea, fatigue, constipation, and diarrhea
maximum tolerated dose (MTD) of HCQ ([5]; oral daily, in combination with RT and concurrent and adjuvant TMZ): 600 mg/day
patients off treatment due to toxicity ([6]; phase I and II patients, RT + TMZ + HCQ): 3%
Abdominal pain, Grade 3 [6, 9]: 1 (1) number of patients (%)
Abdominal pain, Total (grade 3 and 4) [6, 9]: 1 (1) number of patients (%)
Alanine aminotransferase increased, Grade 3 [6, 9]: 2 (3) number of patients (%)
Alanine aminotransferase increased, Total (grade 3 and 4) [6, 9]: 2 (3) number of patients (%)
Blood bilirubin increased, Total (grade 3 and 4) [6, 9]: 1 (1) number of patients (%)
Constipation, Grade 4 [6, 9]: 1 (1) number of patients (%)
Constipation, Total (grade 3 and 4) [6, 9]: 1 (1) number of patients (%)
Eye disorders, Grade 3 [6, 9]: 1 (1) number of patients (%)
Eye disorders, Total (grade 3 and 4) [6, 9]: 1 (1) number of patients (%)
Fatigue, Grade 3 [6, 9]: 1 (1) number of patients (%)
Fatigue, Total (grade 3 and 4) [6, 9]: 1 (1) number of patients (%)
Neutrophil count decreased, Grade 3 [6, 9]: 3 (4) number of patients (%)

Cn1nnc2c(C(N)=O)ncn2c1=O [TMZ, temozolomide]
failure rate (death) [7]: 0.6 per person-year of follow-up
